Results as given in ChEMBL document CHEMBL1155580, “Chemical constituents of Clausena excavata: isolation and structure elucidation of novel furanone-coumarins with inhibitory effects for tumor-promotion” (J Nat Prod, 2000).

Columns and labels:
Assay type in all cases: cell-based
Raji [1] = assay: Inhibition of 12-O-tetradecanoylphorbol-13-acetate-induced EBV-early antigen activation in human Raji cells assessed as EA activation at 32 nmol relative to 12-O-tetradecanoylphorbol-13-acetate; set-up: scale not given: the % may be the effect or the level left; details: human gammaherpesvirus 4
Summary of the method: (§1)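 Raji cells at 10^6 cells/mL resuspended in RPMI 1640 with 10% FCS, 4 mM n-butyric acid as inducer and 32 pmol TPA (20 ng/mL in DMSO), plus test agent in DMSO (32, 16, 3.2 or 0.32 nmol). Held 37 °C for 48 h. EA-positive cells scored blind, at least 500 cells per assay. Values are % of the TPA positive control (100%), ± s.d.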

[2] = Cytotoxicity against human Raji cells assessed as cell viability at 3.2 nmol by trypan blue staining; details: read-out: Activity
Summary of the method: (§2)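 Raji cells grown to 10^6 cells/mL, pelleted and resuspended in RPMI 1640 with 10% FCS, 4 mM n-butyric acid and 32 pmol TPA (20 ng/mL). Test agent added in DMSO at mole ratios to TPA (1000 = 32 nmol, 500 = 16 nmol, 100 = 3.2 nmol, 10 = 0.32 nmol). Incubated 37 °C for 48 h. Viability counted by hemocytometer with Trypan Blue.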

[3] = Cytotoxicity against human Raji cells assessed as cell viability at 32 nmol by trypan blue staining; details: read-out: Activity; summary of the method: as §2
Raji [4] = assay: Inhibition of 12-O-tetradecanoylphorbol-13-acetate-induced EBV-early antigen activation in human Raji cells assessed as EA activation at 16 nmol relative to 12-O-tetradecanoylphorbol-13-acetate; set-up: scale not given: the % may be the effect or the level left; details: human gammaherpesvirus 4; summary of the method: as §1
[5] = Cytotoxicity against human Raji cells assessed as cell viability at 16 nmol by trypan blue staining; details: read-out: Activity; summary of the method: as §2
Raji [6] = assay: Inhibition of 12-O-tetradecanoylphorbol-13-acetate-induced EBV-early antigen activation in human Raji cells assessed as EA activation at 0.32 nmol relative to 12-O-tetradecanoylphorbol-13-acetate; set-up: scale not given: the % may be the effect or the level left; details: human gammaherpesvirus 4; summary of the method: as §1
Raji [7] = assay: Inhibition of 12-O-tetradecanoylphorbol-13-acetate-induced EBV-early antigen activation in human Raji cells assessed as EA activation at 3.2 nmol relative to 12-O-tetradecanoylphorbol-13-acetate; set-up: scale not given: the % may be the effect or the level left; details: human gammaherpesvirus 4; summary of the method: as §1
[8] = Cytotoxicity against human Raji cells assessed as cell viability at 0.32 nmol by trypan blue staining; details: read-out: Activity; summary of the method: as §2

Structure (SMILES): C=C1CC(CC(C)(O)C2COc3ccc4ccc(=O)oc4c3O2)OC1=O (stereo not given) [CLAUSLACTONE A]
- Activity (Raji [1]): 26.4%
- viability at 3.2 nmol [2]: > 80%
- viability at 32 nmol [3]: 60%
- Activity (Raji [4]): 59.2%
- viability at 16 nmol [5]: > 80%
- Activity (Raji [6]): 100%
- Activity (Raji [7]): 85.2%
- viability at 0.32 nmol [8]: > 80%

Structure (SMILES): CC1(O)CC(CC(C)(O)C2COc3ccc4ccc(=O)oc4c3O2)OC1=O (stereo not given) [CLAUSLACTONE B]
- Activity (Raji [1]): 17.1%
- viability at 3.2 nmol [2]: > 80%
- viability at 32 nmol [3]: 60%
- Activity (Raji [4]): 50.5%
- viability at 16 nmol [5]: > 80%
- Activity (Raji [6]): 100%
- Activity (Raji [7]): 82.7%
- viability at 0.32 nmol [8]: > 80%

Structure (SMILES): CC(O)(CC1CC(O)(CO)C(=O)O1)C1COc2ccc3ccc(=O)oc3c2O1 (stereo not given) [CLAUSLACTONE C]
- Activity (Raji [1]): 10.3%
- viability at 3.2 nmol [2]: > 80%
- viability at 32 nmol [3]: 60%
- Activity (Raji [4]): 46.9%
- viability at 16 nmol [5]: > 80%
- Activity (Raji [6]): 95.3%
- Activity (Raji [7]): 80.1%
- viability at 0.32 nmol [8]: > 80%

Structure (SMILES): CC(O)(CC1C=C(CO)C(=O)O1)C1COc2ccc3ccc(=O)oc3c2O1 (stereo not given) [CLAUSLACTONE D]
- Activity (Raji [1]): 19.6%
- viability at 3.2 nmol [2]: > 80%
- viability at 32 nmol [3]: 60%
- Activity (Raji [4]): 52.3%
- viability at 16 nmol [5]: > 80%
- Activity (Raji [6]): 100%
- Activity (Raji [7]): 84.8%
- viability at 0.32 nmol [8]: > 80%

Structure (SMILES): C=C1CC(C/C(C)=C/COc2ccc3ccc(=O)oc3c2O)OC1=O (stereo not given) [CLAUSLACTONE E]
- Activity (Raji [1]): 22.4%
- viability at 3.2 nmol [2]: > 80%
- viability at 32 nmol [3]: 60%
- Activity (Raji [4]): 58.8%
- viability at 16 nmol [5]: > 80%
- Activity (Raji [6]): 100%
- Activity (Raji [7]): 86.2%
- viability at 0.32 nmol [8]: > 80%

Structure (SMILES): C=C1CC(CC2(C)OC2COc2ccc3ccc(=O)oc3c2)OC1=O (stereo not given) [CLAUSLACTONE F]
- Activity (Raji [1]): 29.3%
- viability at 3.2 nmol [2]: > 80%
- viability at 32 nmol [3]: 60%
- Activity (Raji [4]): 62.7%
- viability at 16 nmol [5]: > 80%
- Activity (Raji [6]): 100%
- Activity (Raji [7]): 89.6%
- viability at 0.32 nmol [8]: > 80%

Structure (SMILES): CC1(O)CC(CC2(C)OC2COc2ccc3ccc(=O)oc3c2)OC1=O (stereo not given) [CLAUSLACTONE H]
- Activity (Raji [1]): 25.1%
- viability at 3.2 nmol [2]: > 80%
- viability at 32 nmol [3]: 60%
- Activity (Raji [4]): 60.4%
- viability at 16 nmol [5]: > 80%
- Activity (Raji [6]): 100%
- Activity (Raji [7]): 88.4%
- viability at 0.32 nmol [8]: > 80%

Structure (SMILES): C/C(=C\COc1ccc2ccc(=O)oc2c1)CC1CC(O)(CO)C(=O)O1 (stereo not given) [CLAUSLACTONE I]
- Activity (Raji [1]): 20.6%
- viability at 3.2 nmol [2]: > 80%
- viability at 32 nmol [3]: 60%
- Activity (Raji [4]): 54.3%
- viability at 16 nmol [5]: > 80%
- Activity (Raji [6]): 100%
- Activity (Raji [7]): 82.5%
- viability at 0.32 nmol [8]: > 80%

Structure (SMILES): CC1(CC2C=C(CO)C(=O)O2)OC1COc1ccc2ccc(=O)oc2c1 (stereo not given) [CLAUSLACTONE J]
- Activity (Raji [1]): 27.4%
- viability at 3.2 nmol [2]: > 80%
- viability at 32 nmol [3]: 60%
- Activity (Raji [4]): 65.8%
- viability at 16 nmol [5]: > 80%
- Activity (Raji [6]): 100%
- Activity (Raji [7]): 85.2%
- viability at 0.32 nmol [8]: > 80%

Structure (SMILES): COc1ccc2ccc(=O)oc2c1 [HERNIARIN]
- Activity (Raji [1]): 0%
- viability at 3.2 nmol [2]: > 80%
- viability at 32 nmol [3]: 30%
- Activity (Raji [4]): 71.7%
- viability at 16 nmol [5]: 60%
- Activity (Raji [6]): 100%
- Activity (Raji [7]): 100%
- viability at 0.32 nmol [8]: > 80%
